# Reference: ChEMBL document CHEMBL4706664, “Rational drug design of 6-substituted 4-anilino-2-phenylpyrimidines for exploration of novel ABCG2 binding site” (Eur J Med Chem, 2021)
# Target: ATP-dependent translocase ABCB1 (Homo sapiens, UniProt P08183)
# Test: Inhibition of ABCB1 (unknown origin) expressed in human A2780 ADR cells assessed as reduction in calcein AM efflux preincubated for 30 mins followed by calcein AM addition and measured at 60 secs interval for 1 hr by fluorescence assay
# Format: cell-based
# Conditions: a2780 adr; call rule not given here
# Method in brief: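 Calcein AM accumulation in A2780/ADR cells (30,000/well, Krebs-HEPES buffer pH 7.4). Cells preincubated with compound 30 min at 37 °C, 5% CO2. Then 20 µL of 3.125 µM calcein AM added. Fluorescence (ex 485/em 520 nm) read every 60 s for 1 h. […] Screening at 10 µM.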
# Sequence of ATP-dependent translocase ABCB1 (P08183 whole entry): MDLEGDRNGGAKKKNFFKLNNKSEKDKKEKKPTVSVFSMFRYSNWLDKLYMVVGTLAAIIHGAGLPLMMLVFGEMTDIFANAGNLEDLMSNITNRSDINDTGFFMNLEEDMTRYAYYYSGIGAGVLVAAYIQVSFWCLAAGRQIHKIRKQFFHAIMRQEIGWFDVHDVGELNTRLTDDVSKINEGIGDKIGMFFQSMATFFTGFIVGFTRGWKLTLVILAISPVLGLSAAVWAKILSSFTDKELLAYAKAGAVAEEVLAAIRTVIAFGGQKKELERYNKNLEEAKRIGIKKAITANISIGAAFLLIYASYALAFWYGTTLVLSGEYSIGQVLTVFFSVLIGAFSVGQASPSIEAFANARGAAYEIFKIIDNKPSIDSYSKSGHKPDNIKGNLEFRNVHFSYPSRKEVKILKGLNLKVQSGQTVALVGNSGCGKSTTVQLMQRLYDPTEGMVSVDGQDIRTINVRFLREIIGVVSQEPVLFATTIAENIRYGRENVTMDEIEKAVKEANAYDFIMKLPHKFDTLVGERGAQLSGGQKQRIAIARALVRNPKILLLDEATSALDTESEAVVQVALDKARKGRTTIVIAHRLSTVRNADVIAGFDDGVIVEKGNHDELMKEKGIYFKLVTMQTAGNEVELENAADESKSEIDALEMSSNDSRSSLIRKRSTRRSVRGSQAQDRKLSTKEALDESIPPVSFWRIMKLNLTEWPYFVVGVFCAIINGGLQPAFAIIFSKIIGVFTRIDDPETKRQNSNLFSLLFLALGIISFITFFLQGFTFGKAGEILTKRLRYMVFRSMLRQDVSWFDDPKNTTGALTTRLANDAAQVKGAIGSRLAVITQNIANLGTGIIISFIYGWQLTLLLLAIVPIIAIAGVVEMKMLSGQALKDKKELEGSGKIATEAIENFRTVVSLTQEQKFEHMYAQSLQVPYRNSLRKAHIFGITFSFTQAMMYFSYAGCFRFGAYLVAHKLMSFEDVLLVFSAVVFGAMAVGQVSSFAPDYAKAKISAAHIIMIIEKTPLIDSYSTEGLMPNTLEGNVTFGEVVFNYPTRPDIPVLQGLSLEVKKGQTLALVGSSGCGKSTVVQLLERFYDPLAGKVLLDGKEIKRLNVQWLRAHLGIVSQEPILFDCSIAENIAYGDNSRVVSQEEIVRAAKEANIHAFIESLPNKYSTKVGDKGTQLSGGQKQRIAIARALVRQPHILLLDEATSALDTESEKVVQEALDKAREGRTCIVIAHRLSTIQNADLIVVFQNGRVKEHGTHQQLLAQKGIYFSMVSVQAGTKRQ
row,IC50,Compound
1,Not Active,N#Cc1ccc(Nc2cc(NCCCCc3ccccc3)nc(-c3ccccc3)n2)cc1
2,Not Active,N#Cc1ccc(Nc2cc(-c3ccccc3)nc(-c3ccccc3)n2)cc1
3,Not Active,N#Cc1ccc(Nc2cc(NCCCc3ccccc3)nc(-c3ccccc3)n2)cc1

# Same assay, conditions: read-out: IC50
row,Compound,IC50 [µM]
1,N#Cc1ccc(Nc2cc(NCc3cccnc3)nc(-c3ccccc3)n2)cc1,5.41
2,CNc1cc(Nc2ccc(C#N)cc2)nc(-c2ccccc2)n1,25.9

# The next lines start with the values.
row,IC50 [µM],Compound
1,3.52,N#Cc1ccc(Nc2cc(Nc3cccc(O)c3)nc(-c3ccccc3)n2)cc1
2,4.54,N#Cc1ccc(Nc2cc(Nc3ccc(O)cc3)nc(-c3ccccc3)n2)cc1
3,3.4,N#Cc1ccc(Nc2cc(NCc3ccccn3)nc(-c3ccccc3)n2)cc1
4,6.75,N#Cc1ccc(Nc2cc(Nc3ccc(C#N)cc3)nc(-c3ccccc3)n2)cc1

# System: not listed separately
# Test: Cytotoxicity against ABCC1 over expressing human NCI-H69AR cells assessed as reduction in cell viability measured after 72 hrs by MTT assay
# Format: ADME, cell-based
# Conditions: ABCC1 overexpressing NCI-H69AR cells
# Method in brief: (§1)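 MTT cell viability. Compound dilution series prepared in culture medium at 3.16 µM to 1 mM (dilution stock; added 20 µL to 180 µL cells). Seeding per well: MDCK II and MDCK II BCRP 2000, A2780 and A2780/ADR 8000, H69AR 20,000. Incubated 72 h, 37 °C, 5% CO2. MTT 5 mg/mL added for 60 min, formazan dissolved in DMSO, absorbance 570 nm (690 nm background). Medium = 100%, 10% DMSO = 0% viability. GI50 by four-parameter logistic fit. Mean ± SEM of at least three independent experiments.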
row,Compound,GI50 at 72 h [µM]
1,N#Cc1ccc(Nc2cc(Nc3ccc(O)cc3)nc(-c3ccccc3)n2)cc1,13.7
2,N#Cc1ccc(Nc2cc(Nc3cccc(O)c3)nc(-c3ccccc3)n2)cc1,11

# Target: ABCC1 (Homo sapiens, UniProt P33527)
# Test: Inhibition of ABCC1 (unknown origin) expressed in human NCI-H69AR cells assessed as reduction in calcein AM efflux at 10 uM preincubated for 30 mins followed by calcein AM addition and measured at 60 secs interval for 1 hr by fluorescence assay relative to control
# Format: cell-based
# Conditions: NCI-H69AR cells expressing ABCC1, probe calcein AM, time 90 min
# Sequence of ABCC1 (P33527 whole entry): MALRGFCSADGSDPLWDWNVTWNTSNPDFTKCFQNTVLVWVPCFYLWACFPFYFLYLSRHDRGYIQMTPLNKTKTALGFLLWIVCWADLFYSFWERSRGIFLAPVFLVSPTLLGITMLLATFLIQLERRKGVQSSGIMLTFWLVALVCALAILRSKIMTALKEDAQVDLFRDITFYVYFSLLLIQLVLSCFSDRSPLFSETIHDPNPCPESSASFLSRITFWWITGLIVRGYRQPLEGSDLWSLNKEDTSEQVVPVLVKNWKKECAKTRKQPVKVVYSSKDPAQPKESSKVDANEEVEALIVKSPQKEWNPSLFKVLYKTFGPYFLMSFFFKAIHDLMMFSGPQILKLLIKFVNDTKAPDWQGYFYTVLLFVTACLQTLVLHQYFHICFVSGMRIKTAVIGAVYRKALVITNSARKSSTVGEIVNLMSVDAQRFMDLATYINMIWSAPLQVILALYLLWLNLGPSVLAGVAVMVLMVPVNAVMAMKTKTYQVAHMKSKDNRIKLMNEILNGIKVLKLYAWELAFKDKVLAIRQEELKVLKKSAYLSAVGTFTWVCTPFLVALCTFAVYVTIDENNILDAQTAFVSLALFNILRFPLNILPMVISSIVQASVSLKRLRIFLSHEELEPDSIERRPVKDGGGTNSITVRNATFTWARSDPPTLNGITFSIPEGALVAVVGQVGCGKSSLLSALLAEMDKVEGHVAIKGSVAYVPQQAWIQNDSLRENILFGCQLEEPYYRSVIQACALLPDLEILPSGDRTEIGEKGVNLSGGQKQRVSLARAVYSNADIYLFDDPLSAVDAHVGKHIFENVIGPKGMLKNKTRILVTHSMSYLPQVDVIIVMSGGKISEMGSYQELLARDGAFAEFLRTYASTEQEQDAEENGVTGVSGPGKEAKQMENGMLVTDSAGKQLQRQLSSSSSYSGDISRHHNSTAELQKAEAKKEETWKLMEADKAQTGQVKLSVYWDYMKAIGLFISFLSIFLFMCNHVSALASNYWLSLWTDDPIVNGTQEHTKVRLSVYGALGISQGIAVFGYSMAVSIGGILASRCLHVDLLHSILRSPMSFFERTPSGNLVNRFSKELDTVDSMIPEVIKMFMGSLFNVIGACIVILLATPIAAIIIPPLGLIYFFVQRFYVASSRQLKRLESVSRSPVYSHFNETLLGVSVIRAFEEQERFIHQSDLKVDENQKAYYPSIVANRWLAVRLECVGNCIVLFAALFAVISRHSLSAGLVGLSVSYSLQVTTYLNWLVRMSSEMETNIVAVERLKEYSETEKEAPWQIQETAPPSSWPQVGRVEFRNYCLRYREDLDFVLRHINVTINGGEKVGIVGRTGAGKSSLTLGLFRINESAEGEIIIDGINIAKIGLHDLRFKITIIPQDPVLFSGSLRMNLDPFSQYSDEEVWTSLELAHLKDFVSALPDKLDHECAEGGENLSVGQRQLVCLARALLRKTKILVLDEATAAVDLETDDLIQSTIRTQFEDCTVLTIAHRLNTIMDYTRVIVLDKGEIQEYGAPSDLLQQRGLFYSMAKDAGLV
row,"inhibition at 1 h, 10 µM [%]",Compound
1,> 20,N#Cc1ccc(Nc2cc(NCc3cccnc3)nc(-c3ccccc3)n2)cc1
2,> 20,N#Cc1ccc(Nc2cc(Nc3ccc(O)cc3)nc(-c3ccccc3)n2)cc1
3,> 20,N#Cc1ccc(Nc2cc(Nc3cccc(O)c3)nc(-c3ccccc3)n2)cc1

# Target: T1, Broad substrate specificity ATP-binding cassette transporter ABCG2 (Homo sapiens, UniProt Q9UNQ0)
# T1 sequence (Q9UNQ0 whole entry): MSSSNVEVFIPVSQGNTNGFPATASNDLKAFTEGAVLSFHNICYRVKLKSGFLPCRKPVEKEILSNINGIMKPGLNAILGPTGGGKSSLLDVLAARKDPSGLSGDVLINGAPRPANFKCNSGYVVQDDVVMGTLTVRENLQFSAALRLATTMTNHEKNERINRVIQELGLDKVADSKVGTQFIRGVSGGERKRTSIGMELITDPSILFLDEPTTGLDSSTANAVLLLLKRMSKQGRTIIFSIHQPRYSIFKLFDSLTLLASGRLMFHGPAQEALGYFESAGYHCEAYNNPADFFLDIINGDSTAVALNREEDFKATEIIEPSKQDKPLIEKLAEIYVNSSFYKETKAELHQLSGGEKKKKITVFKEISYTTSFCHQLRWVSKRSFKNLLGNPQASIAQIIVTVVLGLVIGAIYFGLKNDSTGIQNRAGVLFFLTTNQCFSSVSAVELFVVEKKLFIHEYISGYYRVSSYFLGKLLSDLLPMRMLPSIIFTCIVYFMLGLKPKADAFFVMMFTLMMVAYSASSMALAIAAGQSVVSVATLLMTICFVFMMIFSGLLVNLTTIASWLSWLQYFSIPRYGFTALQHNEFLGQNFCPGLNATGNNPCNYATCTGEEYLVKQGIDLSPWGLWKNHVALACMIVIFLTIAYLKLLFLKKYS
# Test: Inhibition of ABCG2 (unknown origin) expressed in MDCK-II cells assessed as reduction in pheophorbide A efflux measured after 2 hrs by flow cytometry
# Format: cell-based
# Conditions: not given
# Method in brief: (§2)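 Pheophorbide A accumulation in MDCK II BCRP cells, about 45,000 cells/well in Krebs-HEPES buffer pH 7.4. Compound dilutions were prepared at 0.316–100 µM, and 20 µL of 5 µM pheophorbide A was added. Incubated 2 h at 37 °C, 5% CO2. Fluorescence read by flow cytometry (ex 488 nm, em 695/50 nm). IC50 and Imax are mean ± SEM of at least three independent experiments.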
row,Compound,IC50 [µM]
1,N#Cc1ccc(Nc2cc(NCc3cccnc3)nc(-c3ccccc3)n2)cc1,0.373
2,CNc1cc(Nc2ccc(C#N)cc2)nc(-c2ccccc2)n1,0.141
3,N#Cc1ccc(Nc2cc(-c3ccccc3)nc(-c3ccccc3)n2)cc1,4.41
4,N#Cc1ccc(Nc2cc(NCCCc3ccccc3)nc(-c3ccccc3)n2)cc1,0.096

# The remaining molecules from weak to strong by IC50, led by results:
row,IC50 [µM],Compound
1,0.608,N#Cc1ccc(Nc2cc(Nc3cccc(O)c3)nc(-c3ccccc3)n2)cc1
2,0.387,N#Cc1ccc(Nc2cc(Nc3ccc(O)cc3)nc(-c3ccccc3)n2)cc1
3,0.21,N#Cc1ccc(Nc2cc(NCc3ccccn3)nc(-c3ccccc3)n2)cc1
4,0.147,N#Cc1ccc(Nc2cc(NCCCCc3ccccc3)nc(-c3ccccc3)n2)cc1
5,0.133,N#Cc1ccc(Nc2cc(Nc3ccc(C#N)cc3)nc(-c3ccccc3)n2)cc1

# System: not listed separately
# Test: Cytotoxicity against ABCG2 overexpressing MDCK-II cells assessed as reduction in cell viability measured after 72 hrs by MTT assay
# Format: ADME, cell-based, Canis lupus familiaris
# Conditions: dog
# Method in brief: as §1
row,Compound,GI50 at 72 h [µM]
1,N#Cc1ccc(Nc2cc(NCc3cccnc3)nc(-c3ccccc3)n2)cc1,5.54
2,N#Cc1ccc(Nc2cc(Nc3ccc(O)cc3)nc(-c3ccccc3)n2)cc1,5.15
3,CNc1cc(Nc2ccc(C#N)cc2)nc(-c2ccccc2)n1,25
4,N#Cc1ccc(Nc2cc(NCc3ccccn3)nc(-c3ccccc3)n2)cc1,8.56
5,N#Cc1ccc(Nc2cc(NCCCCc3ccccc3)nc(-c3ccccc3)n2)cc1,9.48
6,N#Cc1ccc(Nc2cc(Nc3cccc(O)c3)nc(-c3ccccc3)n2)cc1,5.12
7,N#Cc1ccc(Nc2cc(Nc3ccc(C#N)cc3)nc(-c3ccccc3)n2)cc1,7.78
8,N#Cc1ccc(Nc2cc(-c3ccccc3)nc(-c3ccccc3)n2)cc1,21.9
9,N#Cc1ccc(Nc2cc(NCCCc3ccccc3)nc(-c3ccccc3)n2)cc1,3.64

# System: not listed separately
# Test: Cytotoxicity against ABCB1 over expressing human A2780 cells assessed as reduction in cell viability measured after 72 hrs by MTT assay
# Format: ADME, cell-based
# Conditions: in the assay text read “human A2780 cells” for “ABCB1 over expressing human A2780 cells”
# Method in brief: as §1
row,Compound,GI50 at 72 h [µM]
1,N#Cc1ccc(Nc2cc(Nc3ccc(O)cc3)nc(-c3ccccc3)n2)cc1,8.02
2,N#Cc1ccc(Nc2cc(Nc3cccc(O)c3)nc(-c3ccccc3)n2)cc1,3.55

# System: not listed separately
# Test: Cytotoxicity against ABCB1 over expressing human A2780 ADR cells assessed as reduction in cell viability measured after 72 hrs by MTT assay
# Format: ADME, cell-based
# Conditions: ABCB1 overexpressing A2780 ADR cells
# Method in brief: as §1
row,Compound,GI50 at 72 h [µM]
1,N#Cc1ccc(Nc2cc(Nc3ccc(O)cc3)nc(-c3ccccc3)n2)cc1,9.21
2,N#Cc1ccc(Nc2cc(Nc3cccc(O)c3)nc(-c3ccccc3)n2)cc1,5.91

# Target: ABCB1 (Homo sapiens, UniProt P08183)
# Test: Inhibition of ABCB1 (unknown origin) expressed in human A2780 ADR cells assessed as reduction in calcein AM efflux at 10 uM preincubated for 30 mins followed by calcein AM addition and measured at 60 secs interval for 1 hr by fluorescence assay relative to control
# Format: cell-based
# Conditions: A2780 ADR cells expressing ABCB1, probe calcein AM, time 90 min
# Method in brief: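 Calcein AM accumulation in A2780/ADR cells (30,000/well, Krebs-HEPES buffer pH 7.4). Cells preincubated with compound 30 min at 37 °C, 5% CO2. Screening at 10 µM.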
# Sequence of ABCB1 (P08183 whole entry): as the sequence (P08183 whole entry) above
row,Compound,"inhibition at 1 h, 10 µM [%]"
1,N#Cc1ccc(Nc2cc(NCc3cccnc3)nc(-c3ccccc3)n2)cc1,> 20
2,CNc1cc(Nc2ccc(C#N)cc2)nc(-c2ccccc2)n1,> 20

# More lines, now with the values ahead:
row,"inhibition at 1 h, 10 µM [%]",Compound
1,> 20,N#Cc1ccc(Nc2cc(Nc3cccc(O)c3)nc(-c3ccccc3)n2)cc1
2,> 20,N#Cc1ccc(Nc2cc(Nc3ccc(O)cc3)nc(-c3ccccc3)n2)cc1
3,> 20,N#Cc1ccc(Nc2cc(NCc3ccccn3)nc(-c3ccccc3)n2)cc1
4,> 20,N#Cc1ccc(Nc2cc(Nc3ccc(C#N)cc3)nc(-c3ccccc3)n2)cc1

# System: ABCG2
# Test: Therapeutic index, ratio of GI50 for cytotoxicity against ABCG2 overexpressing MDCK-II cells to IC50 for inhibition of ABCG2 (unknown origin) expressed in MDCK-II cells
# Conditions: dog
row,Compound,selectivity ratio
1,N#Cc1ccc(Nc2cc(NCc3cccnc3)nc(-c3ccccc3)n2)cc1,14.9
2,CNc1cc(Nc2ccc(C#N)cc2)nc(-c2ccccc2)n1,180
3,N#Cc1ccc(Nc2cc(NCc3ccccn3)nc(-c3ccccc3)n2)cc1,40.8
4,N#Cc1ccc(Nc2cc(NCCCCc3ccccc3)nc(-c3ccccc3)n2)cc1,65
5,N#Cc1ccc(Nc2cc(Nc3ccc(C#N)cc3)nc(-c3ccccc3)n2)cc1,58.7
6,N#Cc1ccc(Nc2cc(-c3ccccc3)nc(-c3ccccc3)n2)cc1,4.96
7,N#Cc1ccc(Nc2cc(NCCCc3ccccc3)nc(-c3ccccc3)n2)cc1,38.4

# Target: T2, ABCG2 (Homo sapiens, UniProt Q9UNQ0)
# T2 sequence (Q9UNQ0 whole entry): T1 sequence (Q9UNQ0 whole entry)
# Test: Inhibition of ABCG2 (unknown origin) expressed in MDCK-II cells assessed as reduction in pheophorbide A efflux measured after 2 hrs by flow cytometry relative to Ko143
# Format: cell-based
# Conditions: MDCK-II cells expressing ABCG2, probe pheophorbide A, read-out: Imax
# Method in brief: as §2
row,Compound,Emax at 2 h [%]
1,N#Cc1ccc(Nc2cc(NCc3cccnc3)nc(-c3ccccc3)n2)cc1,91
2,CNc1cc(Nc2ccc(C#N)cc2)nc(-c2ccccc2)n1,68
3,N#Cc1ccc(Nc2cc(-c3ccccc3)nc(-c3ccccc3)n2)cc1,100
4,N#Cc1ccc(Nc2cc(NCCCc3ccccc3)nc(-c3ccccc3)n2)cc1,61

# The next lines start with the values.
row,Emax at 2 h [%],Compound
1,66,N#Cc1ccc(Nc2cc(Nc3cccc(O)c3)nc(-c3ccccc3)n2)cc1
2,76,N#Cc1ccc(Nc2cc(Nc3ccc(O)cc3)nc(-c3ccccc3)n2)cc1
3,88,N#Cc1ccc(Nc2cc(NCc3ccccn3)nc(-c3ccccc3)n2)cc1
4,61,N#Cc1ccc(Nc2cc(NCCCCc3ccccc3)nc(-c3ccccc3)n2)cc1
5,60,N#Cc1ccc(Nc2cc(Nc3ccc(C#N)cc3)nc(-c3ccccc3)n2)cc1

# System: not listed separately
# Test: Cytotoxicity against wild-type MDCK-II cells assessed as reduction in cell viability measured after 72 hrs by MTT assay
# Format: cell-based, Canis lupus familiaris
# Conditions: dog
# Method in brief: as §1
row,Compound,GI50 at 72 h [µM]
1,N#Cc1ccc(Nc2cc(NCc3cccnc3)nc(-c3ccccc3)n2)cc1,7.47
2,N#Cc1ccc(Nc2cc(Nc3ccc(O)cc3)nc(-c3ccccc3)n2)cc1,5.3
3,CNc1cc(Nc2ccc(C#N)cc2)nc(-c2ccccc2)n1,34.1
4,N#Cc1ccc(Nc2cc(NCc3ccccn3)nc(-c3ccccc3)n2)cc1,9.44
5,N#Cc1ccc(Nc2cc(NCCCCc3ccccc3)nc(-c3ccccc3)n2)cc1,10.6
6,N#Cc1ccc(Nc2cc(Nc3cccc(O)c3)nc(-c3ccccc3)n2)cc1,5.24
7,N#Cc1ccc(Nc2cc(Nc3ccc(C#N)cc3)nc(-c3ccccc3)n2)cc1,7.09
8,N#Cc1ccc(Nc2cc(-c3ccccc3)nc(-c3ccccc3)n2)cc1,25.1
9,N#Cc1ccc(Nc2cc(NCCCc3ccccc3)nc(-c3ccccc3)n2)cc1,5.03
